Laboratory results: ChEMBL document CHEMBL1123412, “Thiopurine methyltransferase: structure-activity relationships for benzoic acid inhibitors and thiophenol substrates” (J Med Chem, 1986)

What was measured:
Type in all cases: tissue-based
[1] = substrate: Sc1ccc(Cl)cc1; assay: (§1) Apparent binding constant for purified human kidney TPMT
How it was run: (§2)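 Enzyme purified >300-fold from human kidney (100000g supernatant, ammonium sulfate, DEAE-A25, Sephadex G-100). The thiophenol replaced 6-MP as methyl acceptor, with 25 μM [14C-methyl]AdoMet at pH 6.7 and 37 °C for 30 min. Stopped with borate pH 10, extracted, scintillation counted. Five or more concentrations near Km in triplicate, at least twice. Apparent Km by Wilkinson method, averaged.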

[2] = substrate: Sc1cccc(Cl)c1; assay: as §1; how it was run: as §2
[3] = substrate: Sc1ccccc1; assay: as §1; how it was run: as §2
[4] = substrate: O=C(O)c1ccccc1S; assay: as §1; how it was run: as §2
[5] = substrate: Sc1ccccc1Br; assay: as §1; how it was run: as §2
[6] = substrate: Cc1ccc(S)cc1; assay: as §1; how it was run: as §2
[7] = substrate: CC(=O)Nc1ccc(S)cc1; assay: as §1; how it was run: as §2
[8] = substrate: COc1ccc(S)cc1; assay: as §1; how it was run: as §2
[9] = substrate: Nc1ccccc1S; assay: as §1; how it was run: as §2
[10] = substrate: COc1ccccc1S; assay: as §1; how it was run: as §2
[11] = substrate: Fc1ccc(S)cc1; assay: as §1; how it was run: as §2
[12] = substrate: Sc1ccc(Br)cc1; assay: as §1; how it was run: as §2
[13] = substrate: COc1cccc(S)c1; assay: as §1; how it was run: as §2
[14] = substrate: O=[N+]([O-])c1ccc(S)cc1; assay: as §1; how it was run: as §2

B1: Thiopurine S-methyltransferase (Homo sapiens), P51580 (protein)
chain: MDGTRTSLDIEEYSDTEVQKNQVLTLEEWQDKWVNGKTAFHQEQGHQLLKKHLDTFLKGKSGLRVFFPLCGKAVEMKWFADRGHSVVGVEISELGIQEFFTEQNLSYSEEPITEIPGTKVFKSSSGNISLYCCSIFDLPRTNIGKFDMIWDRGALVAINPGDRKCYADTMFSLLGKKFQYLLCVLSYDPTKHPGPPFYVPHAEIERLFGKICNIRCLEKVDAFEERHKSWGIDCLFEKLYLLTEK
Km [1]: 3.6 µM
Km [2]: 2.4 µM
Km [3]: 3.9 µM
Km [4]: 7.8 µM
Km [5]: 0.8 µM
Km [6]: 5.9 µM
Km [7]: 2.1 µM
Km [8]: 3.2 µM
Km [9]: 2.5 µM
Km [10]: 2.6 µM
Km [11]: 5.6 µM
Km [12]: 4.8 µM
Km [13]: 2.1 µM
Km [14]: 6.5 µM
